These results are taken from ChEMBL document CHEMBL3120079, “NF-κB inhibitors from Eurycoma longifolia” (J Nat Prod, 2014).

Molecules are shown by their SMILES. In brackets after ≈: the same amount, converted by molar mass. Activity calls are given as the source filed them.

The species entered for series [1] is Homo sapiens. Put plainly: Inhibition of NF-kappaB activity in TNF-alpha stimulated human HEK-293/NF-kB-luc cells at 30 uM incubated for 30 mins prior to TNF-alpha challenge for 4 hrs by luciferase reporter gene assay. Summed up: (§1)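 HEK293/NF-κB-luc cells were prestained with 2 μM CMFDA for 1 h, reseeded at 4 × 10^4 cells/well overnight in phenol red-free, serum-free DMEM, pretreated 30 min with compound or 0.1% DMSO vehicle, then stimulated with TNF-α 2 ng/mL for 4 h. Lysates were read for firefly luciferase, normalized to CMFDA fluorescence for cell number. Screen at 30 μM; IC50 determined for selected compounds.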

The next series concerns HEK293. Put plainly: Growth inhibition of TNF-alpha stimulated human HEK-293/NF-kB-luc cells assessed as cell viability at 30 uM incubated for 30 mins prior to TNF-alpha challenge for 4 hrs by CellTracker Green CMFDA staining. It counts as cell-based. To be noted: hek293, 4 h. In outline: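 Cells loaded 1 h with 2 μM CellTracker Green CMFDA in serum-free medium, reseeded at 4 × 10^4 cells/well overnight in phenol red-free, FBS-free DMEM. Pretreated with test compound or vehicle (0.1% DMSO) for 30 min, then TNF-α 2 ng/mL for 4 h. After lysis, CMFDA fluorescence was compared with vehicle-treated cells.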

The nature of series [2]: (§2) Inhibition of NF-kappaB activity in TNF-alpha stimulated human HEK-293/NF-kB-luc cells incubated for 30 mins prior to TNF-alpha challenge for 4 hrs by luciferase reporter gene assay. In outline: as §1
In general terms: In a reporter assay the amount or activity of a reporter protein is the signal.

A short description of series [3]: Toxicity against brine shrimp. It counts as organism-based. To be noted: artemia, in vivo; read-out: LD50 (the source's name).
The nature of series [4]: Acute toxicity in po dosed mouse. It counts as organism-based. The following applies: in vivo.
Series [5] is filed under the species Homo sapiens. The description is as §2. Summed up:
as §1

The mark [6] stands for this setting: Homo sapiens, HEK293, read-out: IC50.

What is called inhibition is the percentage by which the read-out fell short of the control. `O=c1ccc2nccc3c4ccc(O[C@@H]5O[C@H](CO)[C@@H](O)[C@H](O)[C@H]5O)cc4n1c23`: the inhibition result in the series filed under Homo sapiens [1] was “inactive”. The Activity result in the series on HEK293 is reported as “Non-toxic”.

In general, IC50 refers to the concentration that inhibits the measured activity by half. For `CC1=CC(=O)[C@@H](O)[C@]2(C)[C@H]3C(=O)[C@H](O)[C@H](C)[C@@H]4CC(=O)O[C@H](C[C@@H]12)[C@]34C`, the IC50 in series [2] (setting [6]) came out at 1.9 µM. Besides, the inhibition in the series filed under Homo sapiens [1] was greater than 50%. In the series on HEK293, the Activity entry is on record as “Non-toxic”.

With `CC1=CC(=O)[C@@H](O)[C@]2(C)[C@H]3[C@@H](O)[C@H](O)[C@H](C)[C@]4(O)[C@@H](O)C(=O)O[C@H](C[C@@H]12)[C@]34C`, the IC50 in series [2] (setting [6]) was determined as 1 µM. Moreover, the inhibition in the series listed under Homo sapiens [1] is greater than 50%. Moreover, the Activity result with HEK293 is given as “Non-toxic”. Besides, the LC50 in series [3] is 324 µg/mL (≈ 816 µM).

As usually defined, the LD50 is the dose at which mortality reaches 50%. Low readings indicate greater toxicity, high ones lower toxicity. As for `C=C1[C@@H](O)[C@@]2(O)OC[C@]34[C@H]2[C@@]2(C)[C@H](O)C(=O)C=C(C)[C@@H]2C[C@H]3OC(=O)[C@H](O)[C@@]14O` [EURYCOMANONE], in series [2] (setting [6]), the IC50 was found to be 2.4 µM. In the series listed under Homo sapiens [1], this molecule showed an inhibition greater than 50%. In addition, in the series on HEK293, the Activity result is reported as “Non-toxic”. Moreover, the LC50 in series [3] stood at 3.5 µg/mL (≈ 8.57 µM). Besides, in series [4], the LD50 turned out to be 50 mg/kg.

As for `CC1=CC(=O)[C@@H](O)[C@@]2(C)[C@H]1CC(=O)[C@@]1(C)[C@H]3C(=O)O[C@H]([C@@H]3C)[C@H](O)[C@@H]12` [EURYCOMALACTONE], the IC50 in series [2] (setting [6]) was found to be 0.5 µM. Besides, the inhibition in the series filed under Homo sapiens [1] was greater than 50%. Moreover, in the series with HEK293, the Activity entry is reported as “Non-toxic”.

Take `CC1=CC(=O)[C@@H](O)[C@@]2(C)[C@H]1[C@@H](O)[C@H]1OC(=O)C3[C@@H](C)[C@H](O)[C@H](O)[C@H]2[C@]31C` (stereo partly drawn) [LONGILACTONE]: the IC50 in series [2] (setting [6]) was determined as 4.7 µM. Also, in the series filed under Homo sapiens [1], the inhibition was greater than 50%. Further, the Activity result in the series on HEK293 is “Non-toxic”. The LC50 in series [3] came to 145 µg/mL (≈ 395 µM).

Regarding `COc1cc(C=O)ccc1O`, the inhibition result in the series filed under Homo sapiens [5] was “inactive”.

With `COc1ccc(-c2oc3c(OC)c(OC)c(OC)c(OC)c3c(=O)c2OC)cc1OC` [3,5,6,7,8,3',4'-HEPTAMETHOXYFLAVONE], the IC50 in series [2] (setting [6]) amounted to 23.3 µM. In addition, the inhibition in the series filed under Homo sapiens [1] is greater than 50%. Besides, the Activity entry in the series on HEK293 was “Non-toxic”.

Take `C[C@H]1[C@H]2OC(=O)[C@@H]1[C@]1(C)C(=O)C=C3[C@H](C)CC(=O)[C@@H](O)[C@]3(C)[C@H]1[C@H]2O`: the IC50 in series [2] (setting [6]) is 18.4 µM. For the same molecule, the inhibition in the series filed under Homo sapiens [1] is greater than 50%. In addition, the Activity entry in the series on HEK293 is listed as “Non-toxic”.

On to `CC1=CC(=O)[C@@H](O)[C@]2(C)[C@H]3[C@@]4(O)OC[C@@]35[C@@H](C[C@@H]12)OC(=O)[C@H](O)[C@@]5(O)[C@@H](C)[C@H]4O`, for which the IC50 in series [2] (setting [6]) amounted to 0.7 µM. The inhibition in the series listed under Homo sapiens [1] was greater than 50%. The Activity entry in the series on HEK293 was “Non-toxic”. Besides, the LC50 in series [3] amounted to 10.3 µg/mL (≈ 25.1 µM).

`C[C@@H]1CC[C@]2(C(=O)O[C@@H]3O[C@H](CO)[C@@H](O)[C@H](O)[C@H]3O)CC[C@]3(C)C(=CC[C@@H]4[C@@]5(C)CC[C@H](O)[C@@](C)(CO)[C@@H]5CC[C@]43C)[C@@H]2[C@]1(C)O` [PEDUNCULOSIDE]: the inhibition entry in the series filed under Homo sapiens [5] was “inactive”. For the same molecule, the Activity entry with HEK293 is recorded as “Non-toxic”.

Regarding `CC1=CC(=O)[C@]2(C)[C@H]3[C@@H](O)[C@@H]4OC(=O)[C@@H]([C@H]4C)[C@]3(C)C(=O)C[C@@H]12` [LAURYCOLACTONE A], the IC50 result in series [2] is recorded as “Not Active”. Also, the Activity entry in the series with HEK293 is on record as “Non-toxic”.

For `COc1c(O)c2nccc3c4ccccc4n(c1=O)c23` [PICRASIDINE Q], the inhibition result in the series listed under Homo sapiens [1] was “inactive”. Further, the Activity entry in the series with HEK293 was “Non-toxic”.

For the molecule `CC1=CC(=O)[C@@]2(C)C1=CC(=O)[C@]1(C)[C@@H]2[C@@H](O)[C@@H]2OC(=O)[C@H]1[C@H]2C` [LAURYCOLACTONE B], in series [2], the IC50 result was “Not Active”. For the same molecule, in the series on HEK293, the Activity result is on record as “Non-toxic”.

As to `COc1cc(C)c2c(=O)cc(C[C@H](C)O)oc2c1[C@@H]1O[C@H](CO)[C@@H](O)[C@H](O)[C@H]1OC(=O)/C=C/c1ccc(O)cc1`, the inhibition entry in the series listed under Homo sapiens [5] is “inactive”.

Regarding `COc1cc2ccc(=O)oc2c(O)c1OC`, the inhibition result in the series listed under Homo sapiens [5] is “inactive”. Besides, the Activity entry in the series with HEK293 is “Non-toxic”.

As for `CC1=C[C@H](O)[C@@H](O)[C@@]2(C)[C@H]1CC(=O)[C@@]1(C)[C@H]3C(=O)O[C@H]([C@@H]3C)[C@H](O)[C@@H]12` [EURYCOLACTONE E], in series [2] (setting [6]), the IC50 amounted to 3.8 µM. In the series filed under Homo sapiens [1], this molecule had an inhibition greater than 50%. Also, in the series on HEK293, the Activity entry is “Non-toxic”.

On to `CC1=CC(=O)[C@@H](O)[C@]2(C)[C@H]3[C@@H](O)[C@@H]4OC(=O)[C@@H]([C@H]4C)[C@]3(C)[C@H](O)C[C@@H]12`, for which the IC50 in series [2] (setting [6]) is 1.5 µM. This molecule also registered an inhibition in the series listed under Homo sapiens [1] greater than 50%. In addition, the Activity entry with HEK293 is “Non-toxic”.

Consider `O=C(O)c1ccc(O)c(-c2cc(C(=O)O)ccc2O)c1`, for which, in the series listed under Homo sapiens [5], the inhibition entry is “inactive”.

For `COc1ccc2c3ccnc4ccc(=O)n(c2c1)c43`, in series [2] (setting [6]), the IC50 stood at 7.4 µM. In addition, the inhibition in the series listed under Homo sapiens [1] is greater than 50%. Also, the Activity entry with HEK293 was “Non-toxic”.

As for `COc1cc(C(=O)O)ccc1O`, the inhibition result in the series listed under Homo sapiens [5] was “inactive”.

On to `COc1cc2ccc(=O)oc2cc1O` [SCOPOLETIN], for which the inhibition result in the series listed under Homo sapiens [5] is “inactive”. Moreover, the Activity result in the series on HEK293 is “Non-toxic”.

As to `COc1cc(C(=O)O)cc(OC)c1O`, the inhibition entry in the series filed under Homo sapiens [5] is “inactive”.

Consider `COc1cc2c3ccnc4ccc(=O)n(c2cc1OC)c43.Cl`, for which the IC50 in series [2] (setting [6]) stood at 19.5 µM. In the series filed under Homo sapiens [1], the inhibition is greater than 50%. Besides, the Activity entry in the series on HEK293 was “Non-toxic”.

For `C=C1C(=O)O[C@@H]2C3O[C@]3(C)CC/C=C(\C)CC[C@@H]12` (stereo partly drawn), in series [2] (setting [6]), the IC50 worked out at 1.5 µM. In addition, in the series with HEK293, the Activity result is on record as “Non-toxic”.

With `CC(=O)O[C@@H](CC[C@@H](OC(C)=O)[C@]1(C)CC[C@H]([C@@](C)(O)CCC=C(C)C)O1)[C@@]1(C)CC[C@H]([C@@](C)(O)CCC=C(C)C)O1`, in the series listed under Homo sapiens [5], the inhibition result was “inactive”. Besides, the Activity result in the series with HEK293 is “Non-toxic”.

Turning to `CC1=CC(=O)[C@@H](O)[C@@]2(C)C1=CC(=O)[C@]1(C)[C@@H]2[C@@H](O)[C@@H]2OC(=O)[C@H]1[C@H]2C`, the IC50 in series [2] (setting [6]) worked out at 6.2 µM. Further, the inhibition in the series filed under Homo sapiens [1] is greater than 50%. Moreover, the Activity result in the series with HEK293 is “Non-toxic”.

Take `COC(=O)c1nccc2c1[nH]c1ccccc12`: the IC50 in series [2] (setting [6]) was found to be 29.3 µM. The molecule further displayed an inhibition in the series listed under Homo sapiens [1] greater than 50%. Moreover, in the series on HEK293, the Activity entry is “Non-toxic”.

`O=c1ccc2nccc3c4ccc(O)cc4n1c23`: the IC50 in series [2] (setting [6]) came to 3.8 µM. Moreover, the inhibition in the series listed under Homo sapiens [1] was greater than 50%. Moreover, in the series with HEK293, the Activity result was “Non-toxic”.
